Assay outcomes as filed in PubChem BioAssay.
The list is not random: actives were taken first. Their share in the collection is about 0.3%.
KSHV LANA nucl: inhibitors of KSHV LANA-nucleosome binding, primary screen, biochemical, fluorescence polarization, FITC-LANA1-23, chicken nucleosomes. FITC-LANA1-23 / chicken nucleosome fluorescence polarization; active compounds read low. 51,000 compounds, 0.3% hits. z-score (concentration not given with the values);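 active = both repeat wells score below -2 in polarization z-score versus plate sample wells, excluding overly bright wells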
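Assay system: purified chicken nucleosomes with FITC-labelled LANA N-terminal peptide (1-23) / Probe or stimulus: 50 nM FITC-LANA1-23 probe / Compound dosing: pin-transferred compound, 100 nL / Times: compound with peptide–nucleosome mix 10–45 min at room temperature / Technique: fluorescence polarization, 480 nm excitation, 535 nm parallel and perpendicular emission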
Ab BasE inh: BasE siderophore enzyme inhibitors, primary screen, biochemical, Acinetobacter baumannii ATCC 17978, fluorescence polarization; purified BasE, fluorescence polarization binding displacement; inhibition, % (test concentration not listed); 84,000 compounds, 0.1% hits; AID 485350, 2010; in the data active = inhibition above about 25%, passing the limit was not always enough;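 also: 0% = negative plate control signal and 100% = positive plate control signal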
* = called active by the depositor; . = not tested or not shown; ! = a repeat was not active.

SMILES	KSHV LANA nucl	Ab BasE inh
CCN(CC)c1ccc(/C=C2\N=C(SC)SC2=O)cc1	-2.6*	9.3
COc1cc(-c2nnc(CN3C(=O)C4CC=CCC4C3=O)o2)cc(OC)c1OC (stereo not given)	.	-1.5
OCCNc1ccc(Cl)nn1	0.538	.
COc1ccc(-c2nc3scc(CCNC(=O)/C=C/c4ccco4)n3n2)cc1	2.49	-0.9
Clc1ccc2c(c1)NNc1nncn1-2	-0.199	3.2
CCCCC/C=C\C/C=C\C/C=C\C/C=C\CCCC(=O)OC(CO)CO	-2.11*	-1.4
Cn1c(=O)c2c(SCC(=O)Nc3ccccc3C(F)(F)F)ccnc2n(C)c1=O	-2.13*	-0.7
CC(C)CC(=O)Nc1c(C(=O)Nc2cccc(F)c2)oc2ccccc12	3.35	-1.3
O=C(CCc1c[nH]c2ccccc12)OCc1nnc(-c2ccccc2)o1	-2.13*	2.3
CC(C)CCNC(=O)C1CCCN(S(=O)(=O)N2CCC3(CC2)OCCO3)C1 (stereo not given)	-2.17*	1.6
NS(=O)(=O)c1ccc(CNCC(F)(F)F)cc1	.	3.2
O=C(Cc1nc2ccccc2s1)c1ccc(O)cc1O	.	22.2
O=C1CN(C(=O)CC2c3ccccc3-c3ccccc32)CC(=O)N1	-0.663	43.0*
NS(=O)(=O)c1ccc(NC(=O)COC(=O)c2cc3ccccc3o2)cc1	0.191	-0.3
Cc1cc(=O)[nH]c(SCC(=O)c2cccs2)n1	.	0.8
N#C/C(=C\c1ccc(N2CCCC2)o1)c1ccccc1	-5.41*	-35.5
CCn1c(O)c(C=Nc2ccccc2)oc1=S	.	1.9
O=C(c1cnn(-c2ccc(C(F)(F)F)cn2)c1)c1ccccc1O	.	-1.8
COc1cccc(=O)c2c(C)oc(C)c12	-4.36*	12.3
CCCCn1c(SCC(=O)NC)nc2ccccc2c1=O	.	-2.7
COCCOC(=O)c1c(C)oc2cc(Br)c(OC(=O)c3ccc(OC)c(OC)c3)cc12	0.0195	1.4
COc1ccc(N/N=C(\C#N)C(=O)Nc2ccccc2C(=O)O)cc1Cl	.	79.6*
CNC(=O)CCCn1c(C)c2cnn(-c3ccccc3)c(=O)c2c1C	1.14	-3.5
Cc1cc2c(n1-c1ccc(C(=O)NCCc3cccs3)cc1)CCCC2	-0.0965	0.6
O=C(Cc1nncn1-c1ccccc1)c1ccc(O)cc1O	.	33.0*
SMILES	KSHV LANA nucl	Ab BasE inh
O=C(O)Cc1nonc1NCn1nnc2ccccc21	0.615	39.9*
NC(=O)Cn1cnc2ccccc21	0.138	0.7
CCOC(=O)c1c(C)n(C)c2ccc(O)cc12	-0.103	0.3
CC1(C)CC(=O)c2cc(C#N)c(SCc3ccccc3)nc2C1	.	-3.7
CCCN1CC=C2C(C#N)=C(N)C(C#N)(C#N)C(c3ccc(F)cc3F)C2C1 (stereo not given)	-4.5*	31.2
COCCNC(=O)c1nnc(Cc2ccc(OC)c(OC)c2)o1	-0.692	1.4
O=C(N/N=C1/CCS(=O)(=O)c2ccc(F)cc21)c1ccccn1	.	-0.6
CCn1c(-c2ccc(OC)cc2)csc1=Nc1ccc(C(=O)O)cc1	.	0.6
CCOC(=O)c1c2ccc(O)cc2n2ccccc12	-6.99*	.
CCOC(=O)c1ccccc1OC(=O)c1c(F)c(F)c(F)c(F)c1F	0.63	-2.1
Cn1nc(-c2ccc(F)cc2)nc2c(=O)n(C)c(=O)nc1-2	-4.84*	36.3
COCC(=O)Nc1cccc(-c2ccc(S(C)(=O)=O)nn2)c1	-0.088	0.8
CC1=C(C(=O)OC(C)C)C(c2ccccc2F)C(C#N)=C(N)O1 (stereo not given)	-0.174	-3.0
Cc1cccc(N2C(=O)c3cccc4c(N5CCNCC5)ccc(c34)C2=O)c1	-0.455	15.5
COc1cccc(CN2NS(=O)(=O)c3ccccc3C2=O)c1	.	-0.9
CCCCC/C=C\C/C=C\CCCCCCCC(=O)O[C@@H](CO)COC(=O)CCCCCCCCCCCCCCCCC	-0.105	-2.5
c1ccc(-c2nnc(OCC3CCCO3)c3ccccc23)cc1 (stereo not given)	.	27.5*
Cc1csc(C(C#N)C(=O)CSc2cc(C)c3ccccc3n2)n1 (stereo not given)	.	2.4
CCOc1ccccc1/C=N/NC(=O)c1ccccc1O	0.164	-2.2
Cc1cc2c(n1-c1ccc(C(=O)O)cc1)CCCC2	0.837	30.5*
O=C(NN1C(=O)/C(=C\C=C\c2ccco2)SC1=S)c1ccccc1O	1.59	20.7
Cc1cc(C(=O)COc2cccc3c2OC(C)(C)C3)c(C)n1C1CC1	.	0.8
Oc1cccc(Nc2nc3ccc(Cl)cc3n3cnnc23)c1	0.0815	-0.5
CCOC(=O)Cn1c2[n+](c3ccccc31)CC(O)CS2 (stereo not given)	-0.434	-0.1
O=S(=O)(c1cccc(C(F)(F)F)c1)N1CCNCC1	-0.954	1.9
SMILES	KSHV LANA nucl	Ab BasE inh
N#Cc1c(=O)n(O)c2ccccc2[n+]1[O-]	-12.7*	2.1
CCOC(=O)c1c(NC(=O)c2ccco2)sc2c1CC(C)(C)NC2(C)C	-1.11	0.0
CSc1ccccc1NC(=S)NC1CC1	.	1.8
O=C(Cc1ccc(F)cc1)Nc1cc(=O)[nH]c(=O)[nH]1	-2.17*	1.0
CSc1scc2c1C(=O)/C(=C/N(C)C)CC2	-0.491	36.0*
CN1C/C(=N\S(=O)(=O)c2ccccc2)N(C)C1=O	0.049	-1.5
O=C(O)CSc1nnc2n1-c1ccc(Cl)cc1NN2	-5.56*	27.7
CCOC(=O)c1cc2c(=O)n3ccccc3nc2n(CC2CCCO2)c1=NC(C)=O (stereo not given)	0.757	-3.6
NC(=O)c1ccc(C(N)=O)cc1	-0.176	-1.0
CC(C)n1nccc1N(CC(=O)N(C)C1CCCCC1)S(=O)(=O)c1ccccc1	.	0.3
O=C(Cc1ccccc1)OCc1nnc(-c2ccccc2)o1	0.177	-2.9
Cc1ccc(C)n1-c1ccc(C(=O)O)cc1O	-0.176	46.7*
Cc1ccc(-n2nnc(S(=O)(=O)c3ccc(C)cc3)c2N)cc1	-0.387	-1.3
CCN(CC)Cc1c(O)ccc2c1O/C(=C\c1ccccc1Cl)C2=O	-3*	1.5
O=C(O)CC12CC3CC(C1)CC(CC(=O)O)(C3)C2	.	-0.4
Cc1ccnc(SCC(=O)c2ccc(Br)cc2)n1	-0.928	43.7*
CN1CC=C2C(C#N)=C(N)C(C#N)(C#N)C(Cc3ccccc3)C2C1 (stereo not given)	-1.81	18.7
COc1cc(/C=N/NC(=O)c2ccccc2-n2cccc2)ccc1O	.	1.8
COC(=O)c1ccccc1NC(=O)c1c(Cl)nc2sccn12	.	2.9
O=C(Nc1ccccc1)N(Cc1nc(-c2ccccc2)no1)C1CCCCC1	-2.13*	1.8
COC(=O)CC1SC(=O)NC1=S (stereo not given)	-5.15*	32.0
CCn1c(=O)cc(OCC(=O)Nc2cccnc2)c2ccccc21	-0.195	25.4*
N=c1c2c(F)cccc2ncn1NC(=O)c1ccncc1	0.0815	1.7
Cc1ccc(N2C(=O)C3ON(c4ccccc4)C(c4ccco4)C3C2=O)cc1 (stereo not given)	-0.568	1.6
